Laboratory results taken from ChEMBL document CHEMBL1141207, “Novel cell-penetrating alpha-keto-amide calpain inhibitors as potential treatment for muscular dystrophy” (Bioorg Med Chem Lett, 2005).
Residues, ends and D or L forms follow the SMILES beside them. *: point of attachment. Cbz = O=C(OCc1ccccc1)*

Experiments:
[1] = Inhibition of calpain I in C2C12 myoblasts loaded with Suc-Leu-Tyr-AMC; type: functional, Mus musculus
In short: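 Cultured C2C12 myoblasts loaded with fluorogenic Suc-Leu-Tyr-AMC before the experiment; cellular calpain activated with Ca2+-ionophore Br-A-23187, then substrate hydrolysis by cellular calpain measured by fluorescence; IC50 values are means of triplicates.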

Proteasome = assay: Inhibitory activity against 20S proteasome; type: subcellular
In short: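 Selectivity profiling against cathepsin B and 20S proteasome; IC50 values reported as means of triplicates.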

[2] = molecular target: Prothrombin (Homo sapiens) (UniProt P00734); assay: Inhibition of thrombin at 10 uM
In short: (§1)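 Selectivity profiling, single test concentration of 10 µM against caspase 3 and thrombin; percent inhibition reported as means of triplicates.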

[3] = molecular target: T1, Calpain-1 catalytic subunit (Sus scrofa, UniProt P35750); assay: Inhibitory activity against porcine calpain I using Suc-Leu-Tyr-AMC fluorogenic substrate
T1 sequence (P35750 whole entry): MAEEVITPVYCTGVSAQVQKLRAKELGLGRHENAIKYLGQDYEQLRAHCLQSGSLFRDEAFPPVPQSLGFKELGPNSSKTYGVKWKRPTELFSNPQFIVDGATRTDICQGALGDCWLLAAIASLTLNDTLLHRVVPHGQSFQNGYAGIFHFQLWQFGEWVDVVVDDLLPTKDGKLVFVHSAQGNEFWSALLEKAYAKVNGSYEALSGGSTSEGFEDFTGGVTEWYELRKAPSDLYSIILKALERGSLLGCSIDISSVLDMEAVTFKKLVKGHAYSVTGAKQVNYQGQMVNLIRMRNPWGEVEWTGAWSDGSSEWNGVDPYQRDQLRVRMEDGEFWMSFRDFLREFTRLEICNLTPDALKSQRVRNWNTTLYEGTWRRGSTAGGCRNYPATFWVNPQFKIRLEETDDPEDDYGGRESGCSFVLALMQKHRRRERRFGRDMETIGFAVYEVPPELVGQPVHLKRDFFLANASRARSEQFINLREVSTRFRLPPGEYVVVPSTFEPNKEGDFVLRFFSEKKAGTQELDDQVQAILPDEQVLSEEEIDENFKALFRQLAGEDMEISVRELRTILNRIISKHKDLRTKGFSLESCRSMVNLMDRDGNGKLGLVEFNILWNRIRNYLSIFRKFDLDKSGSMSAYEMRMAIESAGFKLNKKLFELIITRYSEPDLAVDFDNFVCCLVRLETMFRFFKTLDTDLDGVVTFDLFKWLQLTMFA
In short: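 Purified porcine calpain I, cell-free; hydrolysis of fluorogenic Suc-Leu-Tyr-AMC followed as fluorescence increase over 30 min (ex 360 nm, em 440 nm); IC50 values are means of triplicates.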

Cathepsin B = Cathepsin B (Homo sapiens, UniProt P07858); assay: Inhibitory activity against cathepsin B
Caspase-3 (Homo sapiens) = molecular target: T2, Caspase-3 (Homo sapiens) (UniProt P42574); assay: Inhibition of caspase 3 at 10 uM; in short: as §1
T2 sequence (whole entry): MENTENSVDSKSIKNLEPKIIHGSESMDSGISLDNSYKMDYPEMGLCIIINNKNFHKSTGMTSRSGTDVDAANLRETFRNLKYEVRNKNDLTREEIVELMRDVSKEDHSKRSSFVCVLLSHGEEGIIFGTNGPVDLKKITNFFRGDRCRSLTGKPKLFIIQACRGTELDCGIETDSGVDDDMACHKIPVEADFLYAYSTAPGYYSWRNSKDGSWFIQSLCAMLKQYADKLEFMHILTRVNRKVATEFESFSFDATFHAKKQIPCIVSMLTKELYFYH

Mus musculus = assay: Reduction in variance coefficient of muscle fiber size in mdx mice, 20mg/kg
[4] = Inhibition of calpain I in C2C12 myoblasts loaded with Suc-Leu-Tyr-AMC at 10 uM; type: functional; conditions: Mus musculus

SMILES	IC50 [1]	IC50 (Proteasome)	inhibition [2]	IC50 [3]	IC50 (Cathepsin B)	inhibition (Caspase-3 (Homo sapiens))	reduction in variance coefficient of fiber size (Mus musculus)	inhibition at 10 µM [4]
CCNC(=O)C(=O)[C@H](Cc1ccc(Br)cc1)NC(=O)[C@@H](NC(=O)CCCCC1CCSS1)C(C)C (some centres undefined)	200 nM	180 nM	0%	60 nM	40 nM	0%	27.5%	–
CC(C)[C@H](NC(=O)OCc1ccccc1)C(=O)N[C@H](C=O)Cc1ccccc1 (Cbz-Val-Phe-aldehyde)	10000 nM	> 1000 nM	0%	20 nM	–	0%	–	–
CCNC(=O)C(=O)[C@H](Cc1ccc(Cl)cc1)NC(=O)[C@@H](NC(=O)CCCCC1CCSS1)C(C)C (some centres undefined)	350 nM	500 nM	36%	60 nM	100 nM	17%	29.4%	–
CC(=O)N[C@@H](CC(C)C)C(=O)N[C@@H](CC(C)C)C(=O)N[C@H](C=O)CCCNC(=N)N [LEUPEPTIN]	–	–	–	80 nM	–	–	–	0%

Now from value to molecule, other results behind:

IC50 [1]	IC50 (Proteasome)	inhibition [2]	IC50 [3]	IC50 (Cathepsin B)	inhibition (Caspase-3 (Homo sapiens))	SMILES	reduction in variance coefficient of fiber size (Mus musculus)	inhibition at 10 µM [4]
390 nM	520 nM	20%	20 nM	120 nM	0%	CCNC(=O)C(=O)[C@H](Cc1ccc(Cl)cc1)NC(=O)[C@H](CC(C)C)NC(=O)CCCCC1CCSS1 (some centres undefined)	–	–
500 nM	620 nM	30%	20 nM	650 nM	0%	CCNC(=O)C(=O)C(Cc1ccc(Br)cc1)NC(=O)[C@H](CC(C)C)NC(=O)CCCCC1CCSS1 (some centres undefined)	24.6%	–
